Source: ChEMBL document CHEMBL2057150, “The synthesis and SAR of calcitonin gene-related peptide (CGRP) receptor antagonists derived from tyrosine surrogates. Part 1” (Bioorg Med Chem Lett, 2012)
Calls of active or inactive are those of the source. No cut-off for these calls is given here.

Columns and labels:
[1] = Cardiovascular toxicity in human coronary arteries assessed as induction of vasoconstriction after 30 mins; set-up: species or system Coronary artery; conditions: for Activity: 0.5 h; for EC50 at 30 min: human coronary arteries
In short: (§1)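 Ex vivo human arteries in tissue baths; test agent applied up to 10 µM and contraction recorded. Serotonin (10 µM) added to each bath at session end as the reference for maximal vessel contractility; contraction expressed as percent of serotonin maximum.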

[2] = Cardiovascular toxicity in human coronary arteries assessed as induction of vasoconstriction after 30 mins relative to serotonin; set-up: species or system Coronary artery; in short: as §1
[3] = biological target: Calcitonin gene-related peptide type 1 receptor (Homo sapiens, UniProt O60894+Q16602); experiment: Displacement of [125I]CGRP from CGRP receptor in human SK-N-MC cell membrane after 2 hrs; assay type: cell membranes
Chain of Calcitonin gene-related peptide type 1 receptor (Q16602 whole entry, one chain of several): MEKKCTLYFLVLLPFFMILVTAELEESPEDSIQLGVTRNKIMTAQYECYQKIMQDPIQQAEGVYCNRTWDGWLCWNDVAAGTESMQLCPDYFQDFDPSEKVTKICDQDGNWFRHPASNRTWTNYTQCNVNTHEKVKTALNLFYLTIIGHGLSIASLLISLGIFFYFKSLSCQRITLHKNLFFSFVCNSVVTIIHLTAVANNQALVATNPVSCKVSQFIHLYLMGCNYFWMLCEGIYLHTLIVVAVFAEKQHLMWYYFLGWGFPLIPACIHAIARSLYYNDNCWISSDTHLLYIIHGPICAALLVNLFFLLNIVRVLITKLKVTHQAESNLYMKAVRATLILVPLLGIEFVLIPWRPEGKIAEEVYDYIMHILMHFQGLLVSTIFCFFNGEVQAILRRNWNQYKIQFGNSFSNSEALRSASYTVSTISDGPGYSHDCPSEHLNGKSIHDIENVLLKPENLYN

[4] = biological target: T1, Cytochrome P450 3A4 (Homo sapiens, UniProt P08684); experiment: Inhibition of human recombinant CYP3A4 expressed in baculo-virus infected insect microsomes using benzyloxyresorufin as substrate after 45 mins by fluorescence detection assay; assay type: ADME, Microsome
T1 sequence (P08684 whole entry): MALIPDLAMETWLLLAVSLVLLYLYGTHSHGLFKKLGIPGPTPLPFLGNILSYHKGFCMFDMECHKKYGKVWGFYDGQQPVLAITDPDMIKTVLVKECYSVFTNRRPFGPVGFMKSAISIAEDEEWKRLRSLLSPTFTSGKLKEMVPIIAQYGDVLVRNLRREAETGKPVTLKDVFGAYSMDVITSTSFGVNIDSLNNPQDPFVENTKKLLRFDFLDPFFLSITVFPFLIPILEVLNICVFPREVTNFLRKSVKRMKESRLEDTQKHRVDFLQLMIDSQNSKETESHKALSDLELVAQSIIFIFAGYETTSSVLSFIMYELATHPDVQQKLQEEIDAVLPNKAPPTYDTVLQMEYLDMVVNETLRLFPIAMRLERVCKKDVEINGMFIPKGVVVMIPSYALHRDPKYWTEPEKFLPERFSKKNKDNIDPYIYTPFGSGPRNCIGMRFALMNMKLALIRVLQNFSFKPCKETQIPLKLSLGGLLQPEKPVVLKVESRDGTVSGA

[5] = system: Callithrix jacchus; experiment: Antimigraine activity in marmosets assessed as inhibition of CGRP-induced increase in facial blood flow at 1 mg/kg, sc administered 30 mins post CGRP-challenge measured up to 105 mins by laser doppler flowmetry; assay type: functional, organism-based; set-up: dose 1 mg/kg
In short: (§2)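 Anesthetized marmosets; facial blood flow raised by iv hαCGRP (10 µg/kg) at 45 min intervals (-30, 15, 60, 105 min). Antagonist given sc at 0 min (dose range 0.3–1 mg/kg). CGRP-induced changes in facial blood flow read by laser Doppler flowmetry.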

[6] = Cardiovascular toxicity in human coronary arteries assessed as induction of vasoconstriction up to 10 uM after 30 mins; set-up: species or system Coronary artery; conditions: 0.5 h; in short: as §1
[7] = system: Callithrix jacchus; experiment: Antimigraine activity in sc dosed marmosets assessed as inhibition of CGRP-induced increase in facial blood flow administered 30 mins post CGRP-challenge measured up to 105 mins by laser doppler flowmetry; assay type: functional, organism-based; in short: as §2
[8] = biological target: T1, Cytochrome P450 3A4; experiment: Inhibition of human recombinant CYP3A4 expressed in baculo-virus infected insect microsomes using 7-benzyloxy-4-trifluoromethylcoumarin as substrate after 20 mins by fluorescence detection assay; assay type: ADME, Microsome

Row | SMILES | Ki [3] | IC50 [4] | further results
1 | CN(C)CCc1c[nH]c2ccc(C[C@H]3COC(=O)N3)cc12 [ZOLMITRIPTAN] |  |  | Activity [1]: Dose-dependent effect; EC50 at 30 min [1]: 40 nM; Emax at 0.5 h [2]: 39%
2 | O=C(N[C@H](CCc1ccc(O)cc1)C(=O)N1CCC(N2CCCCC2)CC1)N1CCC(n2c(=O)[nH]c3ccccc32)CC1 | 2100 nM |  | 
3 | Cc1nc2cc(C[C@@H](NC(=O)N3CCC(N4Cc5ccccc5NC4=O)CC3)C(=O)N3CCC(N4CCCCC4)CC3)ccc2[nH]1 | 28 nM |  | 
4 | O=C(N[C@H](Cc1ccc2[nH]c(=O)oc2c1)C(=O)N1CCC(N2CCCCC2)CC1)N1CCC(N2Cc3ccccc3NC2=O)CC1 | 0.27 nM | 30000 nM | 
5 | O=C(N[C@H](Cc1ccc2nn[nH]c2c1)C(=O)N1CCC(N2CCCCC2)CC1)N1CCC(N2Cc3ccccc3NC2=O)CC1 | 0.55 nM | 23000 nM | 
6 | CNS(=O)(=O)Cc1ccc2[nH]cc(CCN(C)C)c2c1 |  |  | Activity [1]: Dose-dependent effect; EC50 at 30 min [1]: 120 nM; Emax at 0.5 h [2]: 48%
7 | O=C(N[C@@H](Cc1cc(Br)c(O)c(Br)c1)C(=O)N1CCC(N2CCCCC2)CC1)N1CCC(n2c(=O)[nH]c3ccccc32)CC1 | > 1000 nM |  | 
8 | O=C(N[C@H](Cc1cc(Br)c(O)c(Br)c1)C(=O)N1CCC(N2CCCCC2)CC1)N1CCC(n2c(=O)[nH]c3ccccc32)CC1 | 0.65 nM | 2400 nM | 
9 | O=C(N[C@H](CCc1ccccc1)C(=O)N1CCC(N2CCCCC2)CC1)N1CCC(n2c(=O)[nH]c3ccccc32)CC1 | > 1000 nM |  | 
10 | O=C(NC(Cc1ccc2[nH]ccc2c1)C(=O)N1CCC(N2CCCCC2)CC1)N1CCC(n2c(=O)[nH]c3ccccc32)CC1 (racemic) | 32 nM | 2500 nM | 
11 | O=C(O)CC[C@@H](NC(=O)N1CCC(n2c(=O)[nH]c3ccccc32)CC1)C(=O)N1CCC(N2CCCCC2)CC1 | > 1000 nM |  | 
12 | CC(C)C[C@@H](NC(=O)N1CCC(n2c(=O)[nH]c3ccccc32)CC1)C(=O)N1CCC(N2CCCCC2)CC1 | 2400 nM | 16000 nM | 
13 | O=C(N[C@@H](C(=O)N1CCC(N2CCCCC2)CC1)c1ccccc1)N1CCC(n2c(=O)[nH]c3ccccc32)CC1 | > 1000 nM |  | 
14 | COc1ccc(C[C@@H](NC(=O)N2CCC(n3c(=O)[nH]c4ccccc43)CC2)C(=O)N2CCC(N3CCCCC3)CC2)cc1 | 1400 nM |  | 
15 | O=C(N[C@@H](Cc1ccc2[nH]ncc2c1)C(=O)N1CCC(N2CCCCC2)CC1)N1CCC(N2Cc3ccccc3NC2=O)CC1 |  | 7300 nM | inhibition [5]: inactive
16 | O=C(N[C@H](Cc1cccc2ccccc12)C(=O)N1CCC(N2CCCCC2)CC1)N1CCC(n2c(=O)[nH]c3ccccc32)CC1 | 7.2 nM | 30 nM | 
17 | CC(=O)Nc1ccc(C[C@@H](NC(=O)N2CCC(n3c(=O)[nH]c4ccccc43)CC2)C(=O)N2CCC(N3CCCCC3)CC2)cc1 | 1900 nM |  | 
18 | O=C(NC(Cc1ccc2[nH]ncc2c1)C(=O)N1CCC(N2CCCCC2)CC1)N1CCC(n2c(=O)[nH]c3ccccc32)CC1 (racemic) | 68 nM | 17000 nM | Activity [6]: Non-toxic
19 | O=C(N[C@H](Cc1ccc(-c2ccccc2)cc1)C(=O)N1CCC(N2CCCCC2)CC1)N1CCC(n2c(=O)[nH]c3ccccc32)CC1 | 250 nM | 1300 nM | 
20 | Cn1cc(C[C@@H](NC(=O)N2CCC(n3c(=O)[nH]c4ccccc43)CC2)C(=O)N2CCC(N3CCCCC3)CC2)c2ccccc21 | 16 nM | 100 nM | 
21 | O=C(N[C@H](Cc1ccc2[nH]ncc2c1)C(=O)N1CCC(N2CCCCC2)CC1)N1CCC(N2Cc3ccccc3NC2=O)CC1 |  |  | Activity [6]: Non-toxic; inhibition [7]: Dose-dependent effect
22 | Nc1ccc(C[C@@H](NC(=O)N2CCC(n3c(=O)[nH]c4ccccc43)CC2)C(=O)N2CCC(N3CCCCC3)CC2)cc1 | 750 nM |  | 
23 | O=C(N[C@H](Cc1ccc2ccccc2c1)C(=O)N1CCC(N2CCCCC2)CC1)N1CCC(n2c(=O)[nH]c3ccccc32)CC1 | 230 nM | 30 nM | 
24 | O=C(N[C@H](Cc1csc2ccccc12)C(=O)N1CCC(N2CCCCC2)CC1)N1CCC(n2c(=O)[nH]c3ccccc32)CC1 | 0.55 nM | 84 nM | IC50 [8]: 870 nM
25 | O=C(N[C@H](Cc1c[nH]c2ccccc12)C(=O)N1CCC(N2CCCCC2)CC1)N1CCC(n2c(=O)[nH]c3ccccc32)CC1 | 84 nM | > 40000 nM | 
26 | O=C(N[C@H](Cc1ccccc1)C(=O)N1CCC(N2CCCCC2)CC1)N1CCC(n2c(=O)[nH]c3ccccc32)CC1 | 300 nM |  | 
27 | O=C1Cc2cc(C[C@@H](NC(=O)N3CCC(N4Cc5ccccc5NC4=O)CC3)C(=O)N3CCC(N4CCCCC4)CC3)ccc2N1 | 0.65 nM | 11000 nM | 
28 | O=C(N[C@H](Cc1ccc(O)cc1)C(=O)N1CCC(N2CCCCC2)CC1)N1CCC(n2c(=O)[nH]c3ccccc32)CC1 | 2.5 nM | > 40000 nM | 
29 | NC(=O)CC[C@@H](NC(=O)N1CCC(n2c(=O)[nH]c3ccccc32)CC1)C(=O)N1CCC(N2CCCCC2)CC1 | > 1000 nM |  | 
